RBBP9 inh – blocks human serine hydrolase RBBP9 | inhibition, % at 7.94 µM | O75884 | 220,000 tested, 0.2% active | recombinant RBBP9, FP-Rh probe fluorescence polarization | AID 1515;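 active = inhibition above the campaign mean of all tested compounds plus 3 SD, cut at about 14% in these data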;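 note: plate controls were DMSO wells with RBBP9 for no effect and wells lacking RBBP9 protein for full effect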
Target sequence (O75884 whole entry, looked up): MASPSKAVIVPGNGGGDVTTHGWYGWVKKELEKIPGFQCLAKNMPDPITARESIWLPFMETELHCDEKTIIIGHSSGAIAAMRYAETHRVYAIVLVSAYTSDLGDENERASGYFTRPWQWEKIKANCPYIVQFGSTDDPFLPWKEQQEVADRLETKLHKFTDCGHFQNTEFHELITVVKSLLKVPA
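Controls: DMSO-treated enzyme wells and wells lacking RBBP9 | Material: RBBP9 protein | Technique: Fluorescence polarization | Replication: Single well per compound, no replicates | Buffer or medium: Tris-NaCl-Pluronic buffer, pH 8.0 | Timing: 30 min compound preincubation, 45 min probe labeling, 25 °C | Read-out basis: Percent inhibition from mP, scaled between DMSO and no-protein wells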
Wee1 degr inh – human Wee1 degradation inhibition, primary screen | 220,000 tested, 1.2% active | AID 1321 | reporter increase, % at 5 µM | P30291 | HeLa Luc-Wee1K328M stability, luciferase luminescence; 100% = proteasome inhibitor MG132 effect;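 active = activation above the mean of all tested compounds plus 3 SD, set per screening run, cut at about 8.8% in these data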;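 note: cells exposed to compound for 20 h before luminescence read; 0% = DMSO alone and 100% = MG132 at 30 µM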
Pf gametocyte – inhibitors of late stage P. falciparum gametocyte viability; 150,000 tested, 0.065% active; inhibition, % at 10.9 µM; P. falciparum stage V gametocytes, ATP luminescence, 24 h; AID 743093;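 active = inhibition above the mean plus 3 SD of compounds within the control limits, set per campaign, cut at about 38% in these data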;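 note: 0% = DMSO wells and 100% = medium only without gametocytes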
m-calpain inh – calpain II (pig) inhibition. purified calpain II, fluorogenic peptide substrate, 30 min. inhibition, % at 16 µM. 220,000 tested, 0.37% active;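 active = inhibition above about 50%, limit read from the data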
TNF death inh – inhibitors of TNF-alpha induced necroptosis in Jurkat FADD-/- cells; 220,000 tested, 0.068% active; Jurkat FADD-/- TNF necroptosis rescue, ATP luminescence, 24 h; 0 = TNF only, 100 = no-TNF cells; activation (protection from cell death), % at 10 µM; AID 463075;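 active = activation, meaning protection from cell death, of at least 50% relative to plate controls; inactive = activation below 50%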;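 note: necroptosis triggered by 40 ng/mL TNF-alpha added together with compound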
zVAD death inh – L929 zVAD cell death inhibition. 220,000 tested, 0.38% active. L929 zVAD necroptosis rescue, ATP luminescence, 24 h; with zVAD 60 µM. viability rescue, % at 10 µM;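 active = activation, scaled between plate controls, above about 75%, limit read from the data; inactive = activation under that limit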;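 note: 0% = zVAD with DMSO and 100% = DMSO alone without zVAD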
Wee1 stab conf – confirmation of human Wee1 degradation inhibitors | shares compounds with Wee1 degr inh | HeLa Luc-Wee1K328M degradation, luminescence; vehicle 0%, proteasome-blocked wells 100% | activation, % at 5 µM | 1,100 tested, 4% active | AID 1410; in the data active = activation above about 8.9%
Numbers without * were called inactive; i = inactive; / = no result shown. An excerpt weighted towards active compounds, which were near 2.1% of everything screened.

SMILES | RBBP9 inh | Wee1 degr inh | Pf gametocyte | m-calpain inh | TNF death inh | zVAD death inh | Wee1 stab conf
COc1ccc(NC(=O)/C(Cl)=C(/Cl)S(=O)Cc2ccccc2)cn1 (stereo not drawn) | 1 | 17* | -35 | 20 | -14 | -4 | 25*
Cc1ccc(NC2=CC(=O)CC(c3ccc(Cl)cc3)C2)cc1 (stereo not drawn) | -6 | 15* | / | -8 | 1 | 0 | 1
CCOC(=O)C1CCN(S(=O)(=O)c2ccc(NC(C)=O)c(Cl)c2)CC1 | 1 | 11* | -13 | -10 | -1 | 0 | 1
CC(C)Cn1cnc2sc3c(c2c1=N)CCCC3 | -3 | -2 | -10 | -9 | 1 | 0 | /
C[C@H]1CN([C@@H](C)CO)C(=O)c2cccc(NC(=O)c3nc4ccccc4s3)c2O[C@H]1CN(C)C(=O)Nc1ccc(F)cc1 | / | / | -7 | / | / | / | /
Cc1noc2ncnc(Oc3ccc(Cl)cc3Cl)c12 | -12 | 1 | 2 | 10 | 0 | 0 | /
Cc1ccc(S(=O)(=O)N2c3ccccc3OCC2C(C)(C)C)cc1 (stereo not drawn) | -13 | 21* | 19 | 19 | -8 | 0 | 2
Cc1ccc(NC(=O)Nc2ncccc2C)cc1 | -3 | 0 | / | -24 | -1 | 32 | /
CN(C)c1ccc(NC(=O)CCn2c(=S)oc3ccccc32)cc1 | 5 | 11* | 3 | -14 | 0 | 1 | 2
Cc1cc(C)n2nc(-c3cccnc3)nc2n1 | -10 | -1 | 0 | 0 | -1 | 0 | /
CC1CCCN(c2nc3c(c(=O)[nH]c(=O)n3C)n2CCSc2ncccn2)C1 (stereo not drawn) | -2 | 1 | / | 0 | -1 | 1 | /
O=c1oc2ccccc2c(Nc2cccc3cccnc23)c1[N+](=O)[O-] | 6 | 1 | 6 | 14 | -4 | -1 | /
COc1ccc(NC(=O)Nc2ccccc2SC)cc1 | -3 | 11* | / | 14 | -1 | 7 | 2
COc1cccc(N2C(=O)[C@H]3C(C(=O)c4cnccn4)=NN[C@H]3C2=O)c1 | 0 | 21* | 4 | 14 | 0 | -1 | -1
CCc1ccc(NC(=O)C2CC(=O)Nc3ncnn32)cc1 (stereo not drawn) | -8 | 1 | -13 | -2 | 1 | 1 | /
Nc1nnc(-c2ccc(Cl)cc2)s1 | -13 | 11* | / | -16 | -3 | 0 | 5
C[C@@H]1C[C@@H]2OC(=O)[C@]3(C)[C@H]2[C@@H](OC3(C)O)[C@]2(C)C(=O)C=C[C@H]12 (stereo partly drawn) | / | / | -33 | 0 | -5 | 0 | /
NC(=O)c1ccsc1NC(=O)CSc1ccccc1F | -6 | 3 | -5 | -5 | -2 | 0 | /
Cn1ccnc1SCC(=O)Nc1nc2ccccc2s1 | 4 | 14* | -2 | 23 | 2 | 1 | 5
COc1cc(OC)cc(C(=O)NC2CCSC2=O)c1 (stereo not drawn) | 0 | 12* | 10 | -40 | -3 | 0 | 0
C=CCNC(=S)Nc1cccc([N+](=O)[O-])c1 | -2 | 0 | / | -6 | 0 | -1 | /
O=C(Nc1ccc(CN2CCS(=O)(=O)CC2)cc1)c1ccc(Cl)cc1 | -2 | 11* | 3 | -13 | 1 | 2 | 0
CCC(=O)Nc1ccc(-c2nnc(-c3ccccc3)o2)cc1 | -10 | 6 | 7 | / | -2 | 0 | /
Cn1nc(C(=O)Nc2cccc(C(F)(F)F)c2)ccc1=O | -1 | 11* | / | -2 | -2 | 0 | 1
O=C(/C=C/c1ccc(Cl)c(Cl)c1)N1CCc2ccccc21 | -3 | 19* | / | 20 | 0 | 3 | 5
SMILES | RBBP9 inh | Wee1 degr inh | Pf gametocyte | m-calpain inh | TNF death inh | zVAD death inh | Wee1 stab conf
O=C(O)c1cc(-c2ccc3c(c2)OCCO3)n[nH]1 | -3 | 0 | / | -19 | 0 | 3 | /
CSc1ccccc1C(=O)NC1CCCCCC1 | 4 | 14* | / | 5 | 2 | 0 | 2
Brc1cc2c(cc1Br)OCCOCCOCCOCCO2 | -4 | 19* | 14 | -7 | 1 | 0 | 2
Cc1ccc(S(=O)(=O)NN)c(C)c1N1CCCC1=O | -8 | -1 | -6 | -14 | 1 | 0 | /
Cn1ncc(Br)c1C(=O)Nc1cccc(C(F)(F)F)c1 | 0 | -4 | -5 | -14 | 0 | 0 | /
COc1ccc(C2N=C(c3ccccc3)C(C)(C)N2O)cc1 (stereo not drawn) | -1 | 31* | 13 | -2 | 1 | 1 | 1
Cc1cc(C)n2nc(-c3ccc(F)cc3)nc2n1 | 1 | 16* | / | -5 | 14 | 0 | 2
CCn1cc(S(=O)(=O)N2CCN(Cc3ccc(F)cc3)CC2)cn1 | 0 | 2 | -2 | 0 | 1 | 0 | /
COc1ccc2c(c1)c(CC(=O)Nc1cc(C)ccc1C)c(C)n2C(=O)c1ccc(Cl)cc1 | -1 | 14* | / | -27 | 2 | / | 2
CN(Cc1ccccc1)C(=O)c1cccc(N2C(=O)NC3CC2(C)Oc2ccccc23)c1 (stereo not drawn) | -3 | -2 | 23 | 29 | -3 | 0 | /
Cc1nn(Cc2c(F)c(F)c(F)c(F)c2F)c(C)c1NC(=O)c1ccc(COc2cc(Cl)ccc2Cl)cc1 | -2 | 0 | / | -16 | -12 | 0 | /
Cc1cccc(CCNC(=O)COc2cc(=O)n(C)c3ccccc23)c1 | 2 | 11* | -12 | -13 | -2 | 0 | -1
O=C1CCC/C=C\C[C@@H](CC(=O)N(CCO)Cc2ccccc2)C(=O)N[C@H](c2ccccc2)CO1 | / | / | 27 | / | / | / | /
O=C(NNC(=O)C12CC3CC(CC(C3)C1)C2)[C@@H]1C[C@H]1c1ccccc1 | -8 | 20* | 13 | -8 | -1 | 16 | 1
Cc1cc(C)n(-c2ccc(C(=O)Nc3cc(C(F)(F)F)ccc3N3CCOCC3)cc2)n1 | -6 | 13* | / | -27 | -1 | 0 | 0
CC(=O)N(c1ccccc1)C1CCCC1 | 3 | 6 | 4 | -6 | 1 | 0 | /
C[C@H](CO)N1C[C@H](C)[C@@H](CN(C)C(=O)Nc2ccc3c(c2)OCO3)Oc2ccc(NS(=O)(=O)c3ccccc3)cc2C1=O | / | / | -20 | / | / | / | /
COc1cc(C2=NOC(C(=O)Nc3cc(C)on3)C2)cc(OC)c1OC (stereo not drawn) | 1 | 2 | -2 | 2 | 4 | 1 | /
CC(=O)N1CCN(c2ccc(NCc3ccc(F)cc3)cc2)CC1 | 1 | 1 | / | -12 | -1 | 1 | /
O=C(Nc1ccccc1)c1cc2n(n1)C(C(F)(F)F)CC(C1CC1)N2 (stereo not drawn) | -4 | 1 | / | 15 | 0 | 1 | /
COC(=O)Cc1[nH]nc2c1C(c1c[nH]c3ccccc13)C(C#N)=C(N)O2 (stereo not drawn) | -5 | 1 | / | 1 | -8 | 1 | /

Compound activity from PubChem BioAssay.
